According to ChEMBL document CHEMBL4033712, “Synthesis and biological evaluation of new C-12(α/β)-(N-) sulfamoyl-phenylamino-14-deoxy-andrographolide derivatives as potent anti-cancer agents” (Bioorg Med Chem Lett, 2017):

Columns and labels:
Type in all cases: functional
RXF 393 = assay: Anticancer activity against human RXF393 cells assessed as cell growth at 10 uM after 48 hrs by sulforhodamine B assay relative to control; conditions: RXF 393, 48 h, read-out: Activity
In short: (§1)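 Single-dose NCI-60 panel screen: compound added at 10 µM and the culture incubated 48 h. The end point was read by protein staining with sulforhodamine B. The value is percent growth of treated cells relative to untreated control cells, reported as a mean graph across the panel.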

NCI/ADR-RES [1] = assay: Growth inhibition of human NCI/ADR-RES cells incubated for 48 hrs by sulforhodamine B assay
In short: (§2)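 NCI-60 five-dose screen at 0.01, 0.1, 1, 10 and 100 µM, 48 h incubation, sulforhodamine B end point. GI50 (50% decrease in net growth), TGI (total growth inhibition) and LC50 (net 50% loss of initial cells) taken from log concentration versus % growth inhibition curves.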

OVCAR-8 = assay: Anticancer activity against human OVCAR8 cells assessed as cell growth at 10 uM after 48 hrs by sulforhodamine B assay relative to control; conditions: OVCAR-8, 48 h, read-out: Activity; in short: as §1
HL-60(TB) = assay: Anticancer activity against human HL-60(TB) cells assessed as cell growth at 10 uM after 48 hrs by sulforhodamine B assay relative to control; conditions: HL-60, 48 h, read-out: Activity
In short: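 NCI-60 human tumour panel single-dose screen: cells exposed to 10 µM compound for 48 h. Growth end point read with sulforhodamine B protein-binding dye. Expressed as percent growth of treated cells versus untreated control cells.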

TK-10 = assay: Anticancer activity against human TK10 cells assessed as cell growth at 10 uM after 48 hrs by sulforhodamine B assay relative to control; conditions: TK-10, 48 h, read-out: Activity
In short: (§3)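 NCI-60 single-dose screen: compound added at 10 µM, cultures incubated 48 h. End point by sulforhodamine B protein-binding dye. Value reported as percent growth of treated cells relative to untreated control cells.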

NCI-H522 = assay: Anticancer activity against human NCI-H522 cells assessed as cell growth at 10 uM after 48 hrs by sulforhodamine B assay relative to control; conditions: NCI-H522, 48 h, read-out: Activity; in short: as §1
DU-145 = assay: Anticancer activity against human DU145 cells assessed as cell growth at 10 uM after 48 hrs by sulforhodamine B assay relative to control; conditions: DU-145, 48 h, read-out: Activity; in short: as §1
ACHN = assay: Anticancer activity against human ACHN cells assessed as cell growth at 10 uM after 48 hrs by sulforhodamine B assay relative to control; conditions: read-out: Activity; in short: as §1
HCC 2998 = assay: Growth inhibition of human HCC2998 cells incubated for 48 hrs by sulforhodamine B assay; conditions: HCC 2998, 48 h; for CC50: read-out: LC50 (the source's name); in short: as §2
M14 = assay: Anticancer activity against human M14 cells assessed as cell growth at 10 uM after 48 hrs by sulforhodamine B assay relative to control; conditions: M14, 48 h, read-out: Activity; in short: as §1
NCI-H460 = assay: Anticancer activity against human NCI-H460 cells assessed as cell growth at 10 uM after 48 hrs by sulforhodamine B assay relative to control; conditions: NCI-H460, 48 h, read-out: Activity; in short: as §1
UACC-257 = assay: Anticancer activity against human UACC257 cells assessed as cell growth at 10 uM after 48 hrs by sulforhodamine B assay relative to control; conditions: UACC-257, 48 h, read-out: Activity; in short: as §3
COLO 205 = assay: Anticancer activity against human COLO205 cells assessed as cell growth at 10 uM after 48 hrs by sulforhodamine B assay relative to control; conditions: COLO 205, 48 h, read-out: Activity; in short: as §1
NCI/ADR-RES [2] = assay: Anticancer activity against human NCI/ADR-RES cells assessed as cell growth at 10 uM after 48 hrs by sulforhodamine B assay relative to control; conditions: read-out: Activity; in short: as §1
UACC-62 = assay: Anticancer activity against human UACC62 cells assessed as cell growth at 10 uM after 48 hrs by sulforhodamine B assay relative to control; conditions: UACC-62, 48 h, read-out: Activity; in short: as §3
MDA-MB-468 = assay: Growth inhibition of human MDA-MB-468 cells incubated for 48 hrs by sulforhodamine B assay; conditions: MDA-MB-468, 48 h; in short: as §2
NCI-H226 = assay: Anticancer activity against human NCI-H226 cells assessed as cell growth at 10 uM after 48 hrs by sulforhodamine B assay relative to control; conditions: NCI-H226, 48 h, read-out: Activity; in short: as §1
RPMI-8226 = assay: Anticancer activity against human RPMI8226 cells assessed as cell growth at 10 uM after 48 hrs by sulforhodamine B assay relative to control; conditions: RPMI-8226, 48 h, read-out: Activity; in short: as §1
IGROV-1 = assay: Anticancer activity against human IGROV1 cells assessed as cell growth at 10 uM after 48 hrs by sulforhodamine B assay relative to control; conditions: IGROV-1, 48 h, read-out: Activity; in short: as §1
SK-MEL-5 = assay: Anticancer activity against human SK-MEL-5 cells assessed as cell growth at 10 uM after 48 hrs by sulforhodamine B assay relative to control; conditions: SK-MEL-5, 48 h, read-out: Activity; in short: as §1
OVCAR-3 = assay: Anticancer activity against human OVCAR3 cells assessed as cell growth at 10 uM after 48 hrs by sulforhodamine B assay relative to control; conditions: OVCAR-3, 48 h, read-out: Activity; in short: as §1
Malme-3M = assay: Anticancer activity against human MALME-3M cells assessed as cell growth at 10 uM after 48 hrs by sulforhodamine B assay relative to control; conditions: read-out: Activity; in short: as §1
T47D = assay: Anticancer activity against human T47D cells assessed as cell growth at 10 uM after 48 hrs by sulforhodamine B assay relative to control; conditions: read-out: Activity; in short: as §3
PC-3 = assay: Growth inhibition of human PC3 cells incubated for 48 hrs by sulforhodamine B assay; conditions: PC-3, 48 h; for CC50: read-out: LC50 (the source's name); in short: as §2
HOP-62 = assay: Anticancer activity against human HOP62 cells assessed as cell growth at 10 uM after 48 hrs by sulforhodamine B assay relative to control; conditions: HOP-62, 48 h, read-out: Activity; in short: as §1
MDA-MB-435 = assay: Anticancer activity against human MDA-MB-435 cells assessed as cell growth at 10 uM after 48 hrs by sulforhodamine B assay relative to control; conditions: MDA-MB-435, 48 h, read-out: Activity; in short: as §1
HCT-116 = assay: Anticancer activity against human HCT116 cells assessed as cell growth at 10 uM after 48 hrs by sulforhodamine B assay relative to control; conditions: HCT-116, 48 h, read-out: Activity; in short: as §1
HT-29 = assay: Anticancer activity against human HT-29 cells assessed as cell growth at 10 uM after 48 hrs by sulforhodamine B assay relative to control; conditions: HT-29, 48 h, read-out: Activity; in short: as §1
A498 = assay: Anticancer activity against human A498 cells assessed as cell growth at 10 uM after 48 hrs by sulforhodamine B assay relative to control; conditions: A498, 48 h, read-out: Activity; in short: as §1

Work on `C=C1CC[C@@H]2[C@](C)(COC(C)=O)[C@H](OC(C)=O)CC[C@@]2(C)[C@H]1CC(Nc1ccc(S(=O)(=O)Nc2nccs2)cc1)C1=CCOC1=O` (stereo partly drawn) yielded a growth at 10 µM (RXF 393) of -50.6%, a GI50 (NCI/ADR-RES [1]) of 2970 nM and an LC50 (concentration giving net 50% loss of initial cells) (NCI/ADR-RES [1]) greater than 100 µM. The TGI (NCI/ADR-RES [1]) was 12.7 µM, the growth at 10 µM (OVCAR-8) was 4.39% and the growth at 10 µM (HL-60(TB)) was -20.9%. For the same molecule, the growth at 10 µM (TK-10) was 55%, the growth at 10 µM (NCI-H522) was -61.9% and the growth at 10 µM (DU-145) was 22.3%. The growth at 10 µM (ACHN) was -46.6%, the GI50 (HCC 2998) was 7.78 µM and the TGI (HCC 2998) was 21.3 µM. It also gave a CC50 (HCC 2998) of 50.3 µM, a growth at 10 µM (M14) of 8.12% and a growth at 10 µM (NCI-H460) of 29.5%. For the same molecule, the growth at 10 µM (UACC-257) was 22.4%, the growth at 10 µM (COLO 205) was -24.6% and the growth at 10 µM (NCI/ADR-RES [2]) was 9.2%. For the same molecule, the growth at 10 µM (UACC-62) was 21.2%, the GI50 (MDA-MB-468) was 1830 nM and the TGI (MDA-MB-468) was 4.43 µM. For the same molecule, the CC50 (MDA-MB-468; read-out: LC50 (the source's name)) was 14.1 µM, the growth at 10 µM (NCI-H226) was -14% and the growth at 10 µM (RPMI-8226) was -13.3%. It also gave a growth at 10 µM (IGROV-1) of 12.6%, a growth at 10 µM (SK-MEL-5) of 31.4% and a growth at 10 µM (OVCAR-3) of -70.2%. It also gave a growth at 10 µM (Malme-3M) of 0.4%, a growth at 10 µM (T47D) of 34.6% and a GI50 (PC-3) of 7.74 µM. For the same molecule, the TGI (PC-3) was 21.5 µM, the CC50 (PC-3) was 52.2 µM and the growth at 10 µM (HOP-62) was 120%. The growth at 10 µM (MDA-MB-435) was -8.31%, the growth at 10 µM (HCT-116) was -30.4% and the growth at 10 µM (HT-29) was -42.7%. The growth at 10 µM (A498) was 85%.
Work on `C=C1CC[C@@H]2[C@](C)(COC(C)=O)[C@H](OC(C)=O)CC[C@@]2(C)[C@H]1CC(Nc1ccc(S(=O)(=O)Nc2ncccn2)cc1)C1=CCOC1=O` (stereo partly drawn) yielded a growth at 10 µM (RXF 393) of -70%, a GI50 (NCI/ADR-RES [1]) of 1830 nM and an LC50 (concentration giving net 50% loss of initial cells) (NCI/ADR-RES [1]) greater than 100 µM. For the same molecule, the TGI (NCI/ADR-RES [1]) was 5.28 µM, the growth at 10 µM (OVCAR-8) was 3.81% and the growth at 10 µM (HL-60(TB)) was -17.2%. The growth at 10 µM (TK-10) was 35.1%, the growth at 10 µM (NCI-H522) was -67.7% and the growth at 10 µM (DU-145) was 14.9%. It also gave a growth at 10 µM (ACHN) of -56.1%, a GI50 (HCC 2998) of 2.1 µM and a TGI (HCC 2998) of 3.81 µM. It also gave a CC50 (HCC 2998) of 6.9 µM, a growth at 10 µM (M14) of 4.76% and a growth at 10 µM (NCI-H460) of 18.1%. It also gave a growth at 10 µM (UACC-257) of 16.6%, a growth at 10 µM (COLO 205) of -12.1% and a growth at 10 µM (NCI/ADR-RES [2]) of 16.1%. The growth at 10 µM (UACC-62) was 3.93%, the GI50 (MDA-MB-468) was 1330 nM and the TGI (MDA-MB-468) was 3.57 µM. It also gave a growth at 10 µM (NCI-H226) of -16.6%, a growth at 10 µM (RPMI-8226) of -12.7% and a growth at 10 µM (IGROV-1) of 7.21%. It also gave a growth at 10 µM (SK-MEL-5) of 24.1%, a growth at 10 µM (OVCAR-3) of -80.6% and a growth at 10 µM (Malme-3M) of -4.93%. For the same molecule, the growth at 10 µM (T47D) was 42.3%, the GI50 (PC-3) was 2.11 µM and the TGI (PC-3) was 5.07 µM. It also gave a CC50 (PC-3) of 17.5 µM, a growth at 10 µM (HOP-62) of 126% and a growth at 10 µM (MDA-MB-435) of -14.8%. It also gave a growth at 10 µM (HCT-116) of -55%, a growth at 10 µM (HT-29) of -48.6% and a growth at 10 µM (A498) of 79%.
